Mdm2 ligase inh: MDM2-luciferase reporter signal enhancers, primary screen, MDM2 E3 ligase inhibitor project, cell-based, luminescence, 1536-well | cell-based MDM2 ubiquitination luciferase reporter, 2 h; 0 = plate control, 100 = twice control, blank-subtracted | signal enhancement, % at 5 µM | 210,000 compounds, 0.11% hits | AID 1230, 2008;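 active means signal enhancement of 30% or more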;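 further: luminescence tracks abundance of the self-degrading MDM2-luciferase fusion protein; higher signal means inhibition of MDM2 E3 ligase activity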
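Material: Stable MDM2–luciferase fusion reporter cells | Amount: 2000 cells seeded into each well | Dosing: One concentration, 5 µM, with 0.2% DMSO | Incubation: 4 h cell settling then 2 h compound exposure, 37 °C | Measured by: Luciferase luminescence | Read-out basis: % enhancement relative to plate controls after blank subtraction | Benchmarks: Control and blank well means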
Hsp70 activator: Hsp70 transcriptional activators, primary screen, cell-based, HeLa, Hsp70 promoter luciferase, luminescence, 10 µM. 200,000 compounds, 0.04% hits. activation, % at 10 µM. HeLa Hsp70 promoter luciferase reporter; scaled: vehicle 0, proteasome-inhibitor control 100%. AID 1203, 2008;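 active means activation above the mean across all tested compounds plus 3 SD, cutoff set per campaign, cut at about 5.5% in these data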
S1P3 antag: S1P3 receptor antagonists, primary screen, cell-based; CHO S1P3 NFAT-BLA reporter, FRET fluorescence, antagonist mode; inhibition, % at 4.98 µM; 170,000 compounds, 0.27% hits;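 active means inhibition above the plate cutoff, the mean inhibition of test wells on that plate plus 3 SD, cut at about 28% in these data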;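 further: cells challenged with S1P at its EC80 of 0.8 µM; blue over green emission ratio from cleaved BLA substrate after 4 h stimulation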
Target sequence (Q99500 whole entry, looked up): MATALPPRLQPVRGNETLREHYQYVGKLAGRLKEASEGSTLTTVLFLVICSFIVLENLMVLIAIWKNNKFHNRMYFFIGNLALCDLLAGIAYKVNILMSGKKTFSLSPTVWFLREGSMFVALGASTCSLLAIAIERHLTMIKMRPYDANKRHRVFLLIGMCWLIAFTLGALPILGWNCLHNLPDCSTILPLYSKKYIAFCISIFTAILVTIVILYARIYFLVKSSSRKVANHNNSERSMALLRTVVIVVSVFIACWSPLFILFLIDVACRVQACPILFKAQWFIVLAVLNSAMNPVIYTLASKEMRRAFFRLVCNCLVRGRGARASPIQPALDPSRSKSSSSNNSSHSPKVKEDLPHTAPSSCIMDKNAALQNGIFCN
CHOP inh: inhibitors of CHOP promoter induction, primary screen, cell-based, unfolded protein response, luciferase reporter; inhibition, % at 10 µM; AID 2732, 2010; 220,000 compounds, 3.8% hits; CHO-K1 CHOP-promoter luciferase, tunicamycin-induced, 15-18 h;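 active means compounds that reduced the stress-induced luciferase reporter signal by more than about 70% of percent inhibition, limit read from the data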
CHOP inh conf: retest of CHOP induction inhibitors, confirmation, cell-based; shares compounds with CHOP inh; CHO-CHOP promoter luciferase reporter, tunicamycin-induced, luminescence; inhibition, % at 10 µM; 2,100 compounds, 45% hits; AID 504437, 2011;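 active means mean of three repeat readings of reporter signal inhibition above a set limit, cut at about 70% in these data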
Hits are given with their value; i = inactive; nt = not tested or not shown. In the library only some 4% were active in any assay of this set; here they are far more common.

SMILES	Mdm2 ligase inh	Hsp70 activator	S1P3 antag	CHOP inh	CHOP inh conf
Cc1c(C(=O)Nc2cccc([N+](=O)[O-])c2)csc1-c1ccccc1	i	i	nt	i	nt
COc1ccccc1N1CCN(Cc2ccc(O)c3ncccc23)CC1	i	i	nt	102	i
CCOC(=O)c1ccc(N/C=C/C(=O)c2ccc(OC)c(OC)c2)cc1	i	i	nt	i	nt
C/C(=N\NC(=O)CC1N=C(Cc2ccccc2)NNC1=O)c1ccc(Cl)cc1Cl (configuration not stated)	i	i	nt	99	i
CCOC(=O)c1c(NC(=O)C2=C(C)NC(=S)NC2c2ccc(CC)cc2)sc(C)c1C (configuration not stated)	i	i	i	97.2	i
CCCc1ccc(C(=O)NNC(=O)c2ccc(Br)cc2)cc1	i	i	i	99	i
CCCC(C)C(=O)OCC(=O)Nc1ccc(Br)cc1 (configuration not stated)	i	i	i	i	nt
Cc1ccc(N=C2SC(C(=O)Nc3ccc(OC(F)(F)F)cc3)C(N)=C2C(=O)Nc2c(C)cc(C)cc2C)cc1 (configuration not stated)	i	i	i	105.1	83.5
O=[N+]([O-])c1cc(-n2cnnn2)ccc1N1CCC(Cc2ccccc2)CC1	i	i	nt	103.5	i
Cc1ccc(/C=C(\NC(=O)c2ccc(C)cc2)c2nc(=S)[nH][nH]2)cc1	i	i	nt	110	i
CC(C)c1ccccc1NC(=O)Cn1c(/C=C/c2ccccc2)nc2ccccc21	nt	nt	i	99.3	101.2
CS(=O)(=O)N(CC(=O)Nc1ccccc1Sc1ccccc1)c1ccc(F)cc1	i	i	nt	i	nt
COc1cccc(CC2(CO)CCCN(Cc3cc4ccccc4[nH]3)C2)c1 (configuration not stated)	i	i	i	i	nt
CC1=NOC(=O)/C1=C\c1ccc(-c2cc(Cl)ccc2Cl)o1	i	i	nt	113.5	i
c1ccc(-c2nnc3sc(-c4csc5c4CCCC5)nn23)cc1	i	i	i	i	nt
CN(CCC#N)CC(=O)Nc1ccc(S(N)(=O)=O)cc1	i	i	i	i	nt
O=C(N=C1c2ccccc2CN1c1ccc(F)c(Cl)c1)c1cccnc1Cl	i	i	i	i	nt
Cc1cc(/C(=N/O)C(C)(C)NO)ccc1Cl	i	i	i	101.8	i
CCN(CCO)c1ncnc2c1sc1nc(C(C)C)c3c(c12)CC(C)(C)OC3	i	i	nt	99.2	102.8
CNC(=O)c1c(NC(=O)c2cc(-c3cc(C)c(C)cc3O)n[nH]2)sc2c1CCCC2	nt	nt	i	102.7	i
CCCC(=O)N1CCN(c2ccc(NC(=O)c3cc4ccccc4o3)cc2Cl)CC1	i	i	i	nt	109
Cc1cc(C)c2c(=O)n(CC(=O)Nc3ccc(Cl)cc3)sc2n1	i	nt	i	104.1	i
O=C1N/C(=N\N=C\c2cccs2)SC1Cc1ccc(Cl)cc1Cl (configuration not stated)	i	i	i	i	nt
Cc1ccc(-c2ccc(/C=C3\C(=O)ON=C3c3ccccc3)o2)c([N+](=O)[O-])c1	i	i	nt	111.3	80.1
CN(C)S(=O)(=O)c1ccc(Cl)c(NC(=O)COC(=O)C2CSC3(C)CCC(=O)N23)c1 (configuration not stated)	i	i	i	i	nt
SMILES	Mdm2 ligase inh	Hsp70 activator	S1P3 antag	CHOP inh	CHOP inh conf
C=CCn1c(SCC(=O)Nc2ccc(-c3nc4ccc(C)cc4s3)cc2)nnc1-c1ccccc1	i	i	i	99.5	70.1
CC(C)(C)c1cc(OC(=O)c2ccccc2F)ccc1O	i	i	i	105	i
COc1ccc(-c2nc(N)n(C(=O)c3cccs3)n2)cc1	i	i	i	i	nt
C=CCN(CC=C)C(=O)Nc1cc(OC)ccc1OC	i	nt	i	i	nt
COc1ccc(NC(=O)CN2C(=O)/C(=C3\SC(=S)N(C4CCS(=O)(=O)C4)C3=O)c3ccccc32)cc1 (configuration not stated)	i	nt	i	i	nt
N#Cc1cccc(N=c2ssnc2Cl)c1	i	i	i	i	nt
N#Cc1cc2[nH]c3ccccc3c2[n+](-c2ccc([N+](=O)[O-])cc2)c1N	i	i	i	i	nt
COc1ccccc1N1CCN(Cc2ccc(OC)c(OC)c2OC)CC1	i	i	i	i	nt
O=C(CC(NC(=O)c1ccccc1)c1ccccc1)Nc1cccc2ccccc12 (configuration not stated)	i	i	i	103.7	i
Cc1cc(C)c(S(=O)(=O)ON2C(=O)c3ccccc3C2=O)cc1C	i	i	nt	108	87
COC(=O)CSc1nc(Cc2ccccc2)nc2ccccc12	i	i	i	i	nt
O=S(=O)(NCc1cc(-c2ccc(Cl)cc2)no1)c1ccc(Cl)cc1	i	i	nt	102	i
CCCc1cc(C(=O)Cc2ccc(F)cc2)c(O)cc1O	i	i	nt	100	122
O=C(COc1ccc(S(=O)(=O)N2CCOCC2)cc1)N1CCCCCC1	i	i	i	i	nt
COCCNC(=O)COc1ccc(C)cc1C(=O)c1cc(C#N)c(=O)n(C2CC2)c1	i	i	i	i	nt
O=C(Cc1ccccc1)Nc1ccccc1Sc1ccccc1	i	i	i	i	nt
Cc1ccc(C)c(OCc2nc(-c3cccnc3)no2)c1	i	i	i	i	nt
CCOn1c(=O)c[n+]([O-])c2ccccc21	i	i	i	i	nt
Cc1cc(C)c(C)c(S(=O)(=O)ON2C(=O)c3ccccc3C2=O)c1C	i	i	nt	101	108
COCCNC(=O)CN(C(=O)CCC(=O)Nc1cc(C)on1)c1cccc(C)c1C	i	i	i	i	nt
O=C(Nc1ccc(CN2CCCCC2)cc1)c1sc2ccccc2c1Cl	nt	nt	i	i	nt
C/C(=N/OC(=O)c1ccccc1)c1oc(C)nc1C	i	nt	i	i	nt
COc1ccc(NC(=O)c2ccccc2NC(=O)CSc2ccc(Cl)cc2)cc1	i	i	nt	i	nt
CNC(=O)NC(=O)COC(=O)/C=C/c1cccc(Br)c1	i	i	i	i	nt
CCn1c(=O)c(C(=O)NNS(=O)(=O)c2ccc(Br)cc2)c(O)c2ccccc21	i	i	i	105.3	i
SMILES	Mdm2 ligase inh	Hsp70 activator	S1P3 antag	CHOP inh	CHOP inh conf
CC(C)NC(=O)CC(=O)N/N=C/c1ccc(F)cc1	i	i	nt	i	nt
CCOc1ccc(CCNc2ccc3nnc(-c4ccccc4)n3n2)cc1OCC	nt	i	i	96.7	i
CCCCCCn1c(N2CCC(C)CC2)nc2c1c(=O)[nH]c(=O)n2C	i	i	i	100	105
COc1ccc2[nH]c3c(=O)n(/N=C/[C@H]4C(C)C=C(C)CC4C)c(=O)[nH]c3c2c1 (some centres not stated)	i	i	i	108.9	i
CCOC(=O)c1c(C)[nH]c(C(=O)OC/C(O)=C(\C#N)c2nc3ccccc3[nH]2)c1C	i	i	i	100.1	i
C=C(C)COc1ccc(-c2n[nH]c(C)c2-c2ccc(OC)cc2)c(O)c1	i	i	nt	107	i
COc1ccc(S(=O)(=O)n2nc(-c3ccc(Cl)cc3)cc2N)cc1OC	i	i	nt	i	nt
